Results as given in ChEMBL document CHEMBL1130112, “H3-receptor antagonists: synthesis and structure-activity relationships of para- and meta-substituted 4(5)-phenyl-2-[[2-[4(5)-imidazolyl]ethyl]thio]imidazoles” (J Med Chem, 1997).
Active and inactive are the calls of the source. No cut-off for these calls is given here.

Columns and labels:
[1] = LogP of the free base (neutral species).; format: physicochemical; conditions: octanol/water
In short: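 pH-metric method: octanol/water titrations with Bjerrum plots, 0.15 M KCl ionic strength, 25.0 ± 0.1 °C, samples 0.5–4 mM; constants refined by nonlinear least squares.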

[2] = dissociation constant corresponding to the 4(5)-phenyl-2-thiomidazole; format: ADME; conditions: read-out: pKa,2
In short: (§1)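 pH-metric titration at 25.0 ± 0.1 °C with 0.15 M KCl, samples 0.5–4 mM; for poorly water-soluble compounds, values from 15–60 wt % methanol/water with Yasuda–Shedlovsky extrapolation; refined by nonlinear least squares.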

[3] = dissociation constant corresponding to the 4(5)-alkylimidazole; format: ADME; conditions: read-out: pKa,1; in short: as §1
[4] = target: Histamine H3 receptor (Cavia porcellus, UniProt Q9JI35); experiment: Histamine H3-antagonist potency on electrically stimulated guinea pig ileum; format: functional, tissue-based; conditions: read-out: pA2 (converted)
Sequence of Histamine H3 receptor (Cavia porcellus, UniProt Q9JI35) (Q9JI35 whole entry): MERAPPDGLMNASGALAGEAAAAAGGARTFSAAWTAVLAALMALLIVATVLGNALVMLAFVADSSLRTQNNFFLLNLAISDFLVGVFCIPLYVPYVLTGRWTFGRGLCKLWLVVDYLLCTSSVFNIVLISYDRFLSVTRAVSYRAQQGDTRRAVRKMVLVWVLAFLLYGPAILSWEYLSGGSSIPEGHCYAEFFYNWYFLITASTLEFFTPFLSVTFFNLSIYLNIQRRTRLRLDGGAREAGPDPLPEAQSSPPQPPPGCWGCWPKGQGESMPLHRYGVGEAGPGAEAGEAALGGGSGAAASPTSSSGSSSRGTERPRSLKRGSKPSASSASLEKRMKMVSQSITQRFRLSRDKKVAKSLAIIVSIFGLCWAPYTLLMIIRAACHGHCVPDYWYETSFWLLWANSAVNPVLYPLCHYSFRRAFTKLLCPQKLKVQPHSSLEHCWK
In short: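 Guinea pig (350–550 g) terminal ileum under 1 g load in Krebs Henseleit, 37 °C, O₂ 95%:CO₂ 5%, equilibrated ≥60 min; transmural stimulation (0.1 Hz, 1 ms, submax voltage). Compounds up to 10⁻⁶ M, 30 min, then cumulative (R)-α-methylhistamine (10⁻⁹–10⁻⁶ M) inhibiting twitch, recorded isometrically. pA₂ by Schild regression; mean ± SEM of 10–12 observations.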

[5] = target: Histamine H3 receptor (Rattus norvegicus, UniProt Q9QYN8); experiment: Inhibition of [3H]NAMHA binding to rat brain membrane histamine H3-receptor
Sequence of Histamine H3 receptor (Rattus norvegicus, UniProt Q9QYN8) (Q9QYN8 whole entry): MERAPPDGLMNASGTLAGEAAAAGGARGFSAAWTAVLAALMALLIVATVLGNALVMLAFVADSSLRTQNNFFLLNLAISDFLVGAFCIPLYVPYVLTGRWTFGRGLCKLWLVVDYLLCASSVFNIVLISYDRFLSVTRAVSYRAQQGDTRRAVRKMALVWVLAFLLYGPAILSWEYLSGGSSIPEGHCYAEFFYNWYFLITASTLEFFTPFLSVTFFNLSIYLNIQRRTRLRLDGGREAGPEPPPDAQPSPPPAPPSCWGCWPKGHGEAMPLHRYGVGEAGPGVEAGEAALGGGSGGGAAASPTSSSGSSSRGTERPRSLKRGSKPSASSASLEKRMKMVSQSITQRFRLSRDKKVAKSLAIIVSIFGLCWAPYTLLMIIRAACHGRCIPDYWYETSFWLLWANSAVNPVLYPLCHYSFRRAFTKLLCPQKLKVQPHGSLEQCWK

[6] = target: Histamine H3 receptor (Cavia porcellus) (UniProt Q9JI35); experiment: Compound was tested for H3-antagonist potency on electrically stimulated guinea pig ileum; Unsurmountable antagonism at concentration > 10^-7 M; format: functional, tissue-based
Sequence of Histamine H3 receptor (Cavia porcellus) (Q9JI35 whole entry): as the sequence (Q9JI35 whole entry) above

Clc1ccc(-c2c[nH]c(SCCc3c[nH]cn3)n2)cc1
logP [1]: 3.66
pKa [2]: 7.1
pKa [3]: 4.12
Kb [4]: 1.35 nM
Ki [5]: 35.5 nM

CCCc1ccc(-c2c[nH]c(SCCc3c[nH]cn3)n2)cc1
logP [1]: 4.09
pKa [2]: 7.03
pKa [3]: 4.34
pA2 [6]: inactive
Ki [5]: 39.8 nM

CN(C)c1ccc(-c2c[nH]c(SCCc3c[nH]cn3)n2)cc1
Kb [4]: 52.5 nM
Ki [5]: 29.5 nM

Brc1cccc(-c2cnc(SCCc3c[nH]cn3)[nH]2)c1
logP [1]: 3.76
pKa [2]: 7.08
pKa [3]: 3.9
Kb [4]: 7.76 nM
Ki [5]: 14.1 nM

c1ccc(-c2cnc(SCCc3c[nH]cn3)[nH]2)cc1
logP [1]: 2.62
pKa [2]: 7.07
pKa [3]: 4.28
Kb [4]: 6.46 nM
Ki [5]: 14.1 nM

NC(=O)c1cccc(-c2cnc(SCCc3c[nH]cn3)[nH]2)c1
logP [1]: 1.61
pKa [2]: 7.05
pKa [3]: 4.01
Kb [4]: 145 nM
Ki [5]: 16.2 nM

CCCCOc1ccc(-c2cnc(SCCc3c[nH]cn3)[nH]2)cc1
logP [1]: 4.11
pKa [2]: 7.06
pKa [3]: 4.3
Kb [4]: 148 nM

O=S(=O)(Oc1ccc(-c2cnc(SCCc3c[nH]cn3)[nH]2)cc1)c1ccccc1
logP [1]: 3.72
pKa [2]: 6.93
pKa [3]: 3.84
Kb [4]: 50.1 nM
Ki [5]: 2.95 nM

O=[N+]([O-])c1ccc(-c2cnc(SCCc3c[nH]cn3)[nH]2)cc1
logP [1]: 2.75
pKa [2]: 6.94
pKa [3]: 3.13
Kb [4]: 16.2 nM
Ki [5]: 52.5 nM

CCCOc1cccc(-c2c[nH]c(SCCc3c[nH]cn3)n2)c1
logP [1]: 3.7
pKa [2]: 7.04
pKa [3]: 4.04
pA2 [6]: inactive
Ki [5]: 9.33 nM

O=[N+]([O-])c1cccc(-c2c[nH]c(SCCc3c[nH]cn3)n2)c1
logP [1]: 2.43
pKa [2]: 6.89
pKa [3]: 3.21
Kb [4]: 3.47 nM
Ki [5]: 30.9 nM

NC(=O)c1ccc(-c2c[nH]c(SCCc3c[nH]cn3)n2)cc1
logP [1]: 1.4
pKa [2]: 7.07
pKa [3]: 3.63
Kb [4]: 117 nM
Ki [5]: 28.2 nM
